In ChEMBL document CHEMBL1152818, “Structural bioinformatics-based design of selective, irreversible kinase inhibitors” (Science, 2005):
pEC50, pIC50: −log10 of the molar value. Blank lines part the entries; values can stand above or below the compound they belong to. Active and inactive are the calls of the source. No cut-off for these calls is given here.

Columns and labels:
[1] = molecular target: Ribosomal protein S6 kinase alpha-3 (Homo sapiens, UniProt P51812, C436V); experiment: Inhibition of RSK2 C-terminal kinase domain C436V mutant expressed in Escherichia coli preincubated for 30 mins
How it was run: (§1)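 His6-tagged RSK2 CTDs (WT or mutant) expressed in E. coli, activated with bacterially expressed His6-ERK2 plus ATP. Enzyme at 1 nM pretreated with inhibitor for 30 min, then assayed with 0.1 mM ATP and 0.1 mM "CTD-tide" peptide substrate.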

[2] = molecular target: Ribosomal protein S6 kinase alpha-3 (Homo sapiens, UniProt P51812, T493M); experiment: Inhibition of RSK2 C-terminal kinase domain T493M mutant expressed in Escherichia coli preincubated for 30 mins; how it was run: as §1
[3] = molecular target: T1, Ribosomal protein S6 kinase alpha-3 (Homo sapiens, UniProt P51812); experiment: Inhibition of RSK2 C-terminal kinase domain expressed in Escherichia coli preincubated for 30 mins; how it was run: as §1
[4] = system: Ribosomal protein S6 kinase alpha-5 (Homo sapiens), O75582 [M498T]; experiment: Inhibition of MSK1 M498T mutant phosphorylation expressed in serum starved african green monkey COS7 cells by Western blot; format: cell-based; conditions: COS-7
How it was run: (§2)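 COS-7 cells transfected with HA-tagged WT or M498T MSK1. Lysed in Laemmli buffer. Western blots probed for phospho-Ser386 RSK (MSK1 autophosphorylation), HA epitope and phospho-Ser10 histone H3.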

[5] = Inhibition of EGF-stimulated RSK2 Ser386 autophosphorylation in serum starved african green monkey COS7 cells by immunoprecipitation and Western blot; format: cell-based, Chlorocebus aethiops; conditions: cos-7
How it was run: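 COS-7 cells serum-deprived 20 h, exposed to a range of inhibitor concentrations, then stimulated with EGF (1 ng/mL) for 10 min. Endogenous RSK2 immunoprecipitated and blotted for phospho-Ser386 and total RSK2. EC50 taken from the concentration series.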

[6] = molecular target: Ribosomal protein S6 kinase alpha-5 (Homo sapiens) (UniProt O75582); experiment: Inhibition of MSK1-mediated histone H3 Ser10 phosphorylation expressed in serum starved african green monkey COS7 cells by Western blot; format: cell-based; conditions: COS-7; how it was run: as §2
[7] = system: COS-7; experiment: Inhibition of EGF-stimulated ERK2 phosphorylation in serum starved african green monkey COS7 cells at 10 µM by Western blot; conditions: Chlorocebus aethiops
[8] = system: COS-7; experiment: Inhibition of EGF-stimulated ERK1 phosphorylation in serum starved african green monkey COS7 cells at 10 µM by Western blot; conditions: Chlorocebus aethiops
[9] = system: NIH3T3; experiment: Inhibition of PMA-stimulated histone H3 phosphorylation in mouse NIH-3T3 cells at 10 uM by SDS page and Western blot; format: functional, cell-based
[10] = molecular target: Tyrosine-protein kinase Fyn (Homo sapiens, UniProt P06241, V285C); experiment: Inhibition of FYN Val285Cys mutant expressed in Escherichia coli
[11] = system: Ribosomal protein S6 kinase alpha-3 (Homo sapiens), P51812 [C436V]; experiment: Binding affinity to RSK2 C436V mutant at 1 uM preincubated for 1 hr by denaturing gel electrophoresis and Western blot
How it was run: (§3)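 His6-tagged RSK2 C-terminal kinase domains (WT or mutant) exposed to 1 μM biotin-fmk for 1 hour in the presence of His6-ERK2. Proteins resolved by SDS-PAGE. Western blot probed with streptavidin-HRP for covalent label and anti-His6 for total protein.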

[12] = molecular target: T1, Ribosomal protein S6 kinase alpha-3; experiment: Binding affinity to RSK2 in HEK293 cells assessed as protein labeling at 1 µM preincubated for 1 hr by immunodepletion method
[13] = system: Ribosomal protein S6 kinase alpha-3 (Homo sapiens), P51812 [T493M]; experiment: Binding affinity to RSK2 T493M mutant at 1 uM preincubated for 1 hr by denaturing gel electrophoresis and Western blot; how it was run: as §3
[14] = molecular target: Ribosomal protein S6 kinase alpha-1 (Homo sapiens) (UniProt Q15418); experiment: Binding affinity to RSK1 in HEK293 cells assessed as protein labeling at 1 µM preincubated for 1 hr by enhanced chemiluminescence detection
[15] = molecular target: T1, Ribosomal protein S6 kinase alpha-3; experiment: Binding affinity to RSK2 in HEK293 cells assessed as protein labeling at 1 µM preincubated for 1 hr by enhanced chemiluminescence detection
[16] = molecular target: T1, Ribosomal protein S6 kinase alpha-3; experiment: Binding affinity to wild type RSK2 at 1 uM preincubated for 1 hr by denaturing gel electrophoresis and Western blot; how it was run: as §3
[17] = molecular target: Ribosomal protein S6 kinase alpha-1 (Homo sapiens) (UniProt Q15418); experiment: Binding affinity to RSK1 in HEK293 cells assessed as protein labeling at 1 µM preincubated for 1 hr by immunodepletion method
[18] = system: Tyrosine-protein kinase transforming protein Src (Avian leukosis virus RSA (RSV-SRA) (Rous sarcoma virus (strainSchmidt-Ruppin A))), P00524 [V281C]; experiment: Inhibition of Rous sarcoma virus V-src V281C mutant expressed in mouse NIH-3T3 cells assessed as reduction in steady-state phosphotyrosine level preincubated for 1 hr by Western blot; format: cell-based; conditions: NIH3T3
[19] = system: Tyrosine-protein kinase transforming protein Src (Avian leukosis virus RSA (RSV-SRA) (Rous sarcoma virus (strainSchmidt-Ruppin A))), P00524 [V281C]; experiment: Reversion of Rous sarcoma virus V-src V281C mutant-dependent cell morphology in mouse NIH-3T3 cells assessed as cells acquiring actin stress fibres at 1 uM after 16 hrs by phalloidin-FITC and DAPI staining; format: cell-based; conditions: NIH3T3
[20] = system: NIH3T3; experiment: Reversion of Rous sarcoma virus wild type V-src-dependent cell morphology in mouse NIH-3T3 cells assessed as cells acquiring actin stress fibres at 1 uM after 16 hrs by phalloidin-FITC and DAPI staining; format: cell-based
[21] = system: NIH3T3; experiment: Inhibition of Rous sarcoma virus wild type V-src expressed in mouse NIH-3T3 cells assessed as reduction in steady-state phosphotyrosine level preincubated for 1 hr by Western blot; format: cell-based

T1 sequence (P51812 whole entry, the tested form may be a part): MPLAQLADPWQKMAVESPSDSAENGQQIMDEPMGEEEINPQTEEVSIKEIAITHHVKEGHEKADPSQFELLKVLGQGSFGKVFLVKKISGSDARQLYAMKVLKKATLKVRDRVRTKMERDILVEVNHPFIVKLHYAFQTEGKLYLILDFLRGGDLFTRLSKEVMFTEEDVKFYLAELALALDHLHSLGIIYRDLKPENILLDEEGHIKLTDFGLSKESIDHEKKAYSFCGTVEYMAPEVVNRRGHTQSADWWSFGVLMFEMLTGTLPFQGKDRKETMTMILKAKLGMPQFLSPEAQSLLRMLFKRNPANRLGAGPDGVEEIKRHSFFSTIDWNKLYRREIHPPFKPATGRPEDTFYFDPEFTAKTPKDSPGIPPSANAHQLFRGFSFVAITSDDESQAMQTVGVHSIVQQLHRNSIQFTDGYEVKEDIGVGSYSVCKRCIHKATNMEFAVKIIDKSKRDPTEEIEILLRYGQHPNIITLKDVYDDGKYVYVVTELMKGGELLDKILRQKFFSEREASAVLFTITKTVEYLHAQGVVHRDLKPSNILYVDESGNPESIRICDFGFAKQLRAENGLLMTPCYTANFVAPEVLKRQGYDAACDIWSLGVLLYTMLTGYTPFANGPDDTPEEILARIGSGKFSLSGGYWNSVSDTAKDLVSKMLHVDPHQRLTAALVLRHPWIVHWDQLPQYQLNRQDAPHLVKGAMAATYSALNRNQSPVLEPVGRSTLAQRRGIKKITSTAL
Sequence of Tyrosine-protein kinase Fyn (P06241 2-537 V285C limits assumed): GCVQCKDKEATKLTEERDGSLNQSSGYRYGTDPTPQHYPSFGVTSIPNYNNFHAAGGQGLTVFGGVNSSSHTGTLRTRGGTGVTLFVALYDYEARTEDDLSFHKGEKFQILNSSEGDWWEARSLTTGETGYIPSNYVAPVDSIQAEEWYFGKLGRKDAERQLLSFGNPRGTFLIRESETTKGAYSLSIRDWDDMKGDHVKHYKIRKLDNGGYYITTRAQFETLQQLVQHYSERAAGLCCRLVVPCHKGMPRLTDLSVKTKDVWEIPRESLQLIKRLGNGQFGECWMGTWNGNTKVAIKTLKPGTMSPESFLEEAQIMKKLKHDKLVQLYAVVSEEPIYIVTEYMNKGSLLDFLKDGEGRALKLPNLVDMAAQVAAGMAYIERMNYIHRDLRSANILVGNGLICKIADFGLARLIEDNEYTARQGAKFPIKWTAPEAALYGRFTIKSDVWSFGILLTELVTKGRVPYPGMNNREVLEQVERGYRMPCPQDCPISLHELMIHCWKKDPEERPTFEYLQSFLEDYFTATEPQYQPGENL
Sequence of Ribosomal protein S6 kinase alpha-1 (Homo sapiens) (Q15418 whole entry): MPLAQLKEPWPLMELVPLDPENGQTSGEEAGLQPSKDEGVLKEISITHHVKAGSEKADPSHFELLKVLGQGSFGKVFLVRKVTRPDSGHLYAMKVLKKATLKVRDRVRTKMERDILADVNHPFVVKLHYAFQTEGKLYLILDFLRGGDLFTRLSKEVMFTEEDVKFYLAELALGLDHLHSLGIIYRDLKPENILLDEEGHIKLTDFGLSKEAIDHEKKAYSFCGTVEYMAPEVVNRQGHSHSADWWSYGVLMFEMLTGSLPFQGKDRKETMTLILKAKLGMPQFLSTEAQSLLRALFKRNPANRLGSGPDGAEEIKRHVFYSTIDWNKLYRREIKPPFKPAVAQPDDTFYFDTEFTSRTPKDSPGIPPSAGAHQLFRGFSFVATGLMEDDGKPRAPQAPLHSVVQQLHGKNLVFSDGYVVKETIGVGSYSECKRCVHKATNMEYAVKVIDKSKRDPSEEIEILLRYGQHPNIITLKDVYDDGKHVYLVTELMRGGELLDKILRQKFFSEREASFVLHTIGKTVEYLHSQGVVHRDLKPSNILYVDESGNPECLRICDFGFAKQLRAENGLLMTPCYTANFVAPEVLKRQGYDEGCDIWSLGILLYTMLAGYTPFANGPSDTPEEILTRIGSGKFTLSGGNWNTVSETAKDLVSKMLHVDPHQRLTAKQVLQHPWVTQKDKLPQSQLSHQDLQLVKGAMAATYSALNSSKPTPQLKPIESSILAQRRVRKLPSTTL
Sequence of Ribosomal protein S6 kinase alpha-3 (Homo sapiens), P51812 [C436V] (P51812 whole entry C436V, the tested form may be a part): as the sequence (P51812 whole entry, the tested form may be a part) above, with C436V counted along it
Sequence of Ribosomal protein S6 kinase alpha-3 (Homo sapiens, UniProt P51812, C436V) (P51812 whole entry C436V, the tested form may be a part): as the sequence (P51812 whole entry, the tested form may be a part) above, with C436V counted along it
Sequence of Ribosomal protein S6 kinase alpha-5 (Homo sapiens) (O75582 whole entry, looked up): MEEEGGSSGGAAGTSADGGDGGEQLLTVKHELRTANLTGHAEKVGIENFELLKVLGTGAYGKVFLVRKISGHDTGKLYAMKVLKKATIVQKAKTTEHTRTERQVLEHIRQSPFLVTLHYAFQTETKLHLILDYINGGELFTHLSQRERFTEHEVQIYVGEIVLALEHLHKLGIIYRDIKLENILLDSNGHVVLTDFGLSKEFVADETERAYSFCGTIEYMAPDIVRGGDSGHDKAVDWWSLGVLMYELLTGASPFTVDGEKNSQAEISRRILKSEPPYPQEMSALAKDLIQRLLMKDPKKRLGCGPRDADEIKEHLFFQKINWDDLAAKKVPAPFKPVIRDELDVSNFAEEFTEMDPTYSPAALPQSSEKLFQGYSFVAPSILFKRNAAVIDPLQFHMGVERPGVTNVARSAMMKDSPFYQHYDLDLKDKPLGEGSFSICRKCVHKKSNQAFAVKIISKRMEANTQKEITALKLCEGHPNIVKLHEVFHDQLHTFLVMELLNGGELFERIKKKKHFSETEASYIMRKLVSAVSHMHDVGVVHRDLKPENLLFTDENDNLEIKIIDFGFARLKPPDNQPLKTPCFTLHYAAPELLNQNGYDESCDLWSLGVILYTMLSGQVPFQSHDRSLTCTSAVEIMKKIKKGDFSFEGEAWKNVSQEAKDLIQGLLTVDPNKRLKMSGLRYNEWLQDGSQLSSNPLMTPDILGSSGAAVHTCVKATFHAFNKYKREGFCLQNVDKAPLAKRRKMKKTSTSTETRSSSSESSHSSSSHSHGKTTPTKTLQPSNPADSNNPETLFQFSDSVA
Sequence of Ribosomal protein S6 kinase alpha-3 (Homo sapiens), P51812 [T493M] (P51812 whole entry T493M): as the sequence (P51812 whole entry, the tested form may be a part) above, with T493M counted along it
Sequence of Ribosomal protein S6 kinase alpha-3 (Homo sapiens, UniProt P51812, T493M) (P51812 whole entry T493M, the tested form may be a part): as the sequence (P51812 whole entry, the tested form may be a part) above, with T493M counted along it
Sequence of Ribosomal protein S6 kinase alpha-5 (Homo sapiens), O75582 [M498T] (O75582 whole entry M498T): as the sequence (O75582 whole entry, looked up) above, with M498T counted along it

pIC50 [1]: 6.37 | pIC50 [2]: < 4.52 | pIC50 [3]: 5.92
Compound: Cc1ccc(-c2cn(CCCO)c3ncnc(N)c23)cc1

Activity [4]: Active | pEC50 [5]: 6.70 | Activity [6]: inactive | pIC50 [10]: 9.00
Compound: Cc1ccc(-c2c(C(=O)CF)n(CCCO)c3ncnc(N)c23)cc1
Activity [7]: inactive | Activity [8]: inactive | Activity [9]: inactive

Activity [11]: inactive | Activity [12]: Active | Activity [13]: inactive | Activity [14]: Active | Activity [15]: Active | Activity [16]: Active | Activity [17]: Active
Compound: Cc1ccc(-c2c(C(=O)CF)n(CCCOC(=O)NCCCCNC(=O)CCCC[C@@H]3SC[C@H]4NC(=O)N[C@@H]34)c3ncnc(N)c23)cc1

Compound: Cc1ccc(-c2c(C(=O)CCl)n(CCCO)c3ncnc(N)c23)cc1
Activity [18]: Active | Activity [19]: 2% | Activity [20]: 75% | pIC50 [10]: 7.00 | Activity [21]: inactive
